Results gathered from unrelated publications.
Read-out: cell growth or viability

CC(C)(C)c1cnc(CSc2cnc(NC(=O)C3CCN(CCCCSc4cccc5c4C(=O)N(C4CCC(=O)NC4=O)C5=O)CC3)s2)o1 (stereo not shown) — viability (HH; CCK-8; 0.5 µM): 0%
CC(=NNC(=O)COc1ccc2c(C)c(Cc3ccccc3)c(=O)oc2c1C)c1ccc(Br)cc1 — viability (HepG2; MTT; 1.6 µg/mL): 54.8%
CCOC(=O)c1nn(-c2cccc(Cl)c2)/c(=N/N=C(\C)c2ccc(NC(=O)c3ccccc3)cc2)s1 — viability (HepG2; MTT; 10 µM): 3%
CC(=NNC(=O)c1ccccc1)c1ccc(Nc2nnc(-c3ccc(Cl)cc3)c3ccccc23)cc1 — viability (HepG2; MTT; 0.625 µM; 24 h): 48.7%
CC(=O)c1nn(-c2ccc(C)cc2)/c(=N/N=C(\C)c2ccc(NC(=O)c3ccccc3)cc2)s1 — viability (HepG2; MTT; 10 µM): 6.81%
O=C(C=Cc1ccccc1)Nc1ccc(Oc2nnc(-c3ccc(Cl)cc3)c3ccccc23)cc1 — viability (HepG2; MTT; 0.625 µM; 24 h): 78.5%
CC(=O)Nc1ccc(/C(C)=N/N=c2\sc(C(C)=O)nn2-c2ccc(C)cc2)cc1 — viability (HepG2; MTT; 2.5 µM): 99.4%
CC(C)(C)c1cnc(CSc2cnc(NC(=O)C3CCN(CCCCCCCCSc4cccc5c4C(=O)N(C4CCC(=O)NC4=O)C5=O)CC3)s2)o1 (stereo not shown) — viability (HH; CCK-8; 0.5 µM): 0%
CC(=NNC(=O)c1ccccc1Cl)c1ccc(Nc2nnc(-c3ccc(Cl)cc3)c3ccccc23)cc1 — viability (HepG2; MTT; 2.5 µM; 24 h): 4.78%
CC(C)(C)c1cnc(CSc2cnc(NC(=O)C3CCN(CCCCCCCSc4cccc5c4C(=O)N(C4CCC(=O)NC4=O)C5=O)CC3)s2)o1 (stereo not shown) — viability (HH; CCK-8; 10 nM): 99.5%
CC(=NNC(=O)c1ccccc1Br)c1ccc(Nc2nnc(-c3ccc(Cl)cc3)c3ccccc23)cc1 — viability (HepG2; MTT; 0.312 µM; 24 h): 85.4%
CC(=O)c1nn(-c2ccccc2Cl)/c(=N/N=C(\C)c2ccc(NC(=O)c3ccccc3)cc2)s1 — viability (HepG2; MTT; 78 nM): 71.7%
CC(C)(C)c1cnc(CSc2cnc(NC(=O)C3CCN(CCCCCSc4cccc5c4CN(C4CCC(=O)NC4=O)C5=O)CC3)s2)o1 (stereo not shown) — viability (HH; CCK-8; 10 nM): 93.5%
